Assay outcomes as filed in PubChem.
Kir21 block – Kir2.1 (mouse) channel inhibition. P35561. HEK293-Kir2.1, FluxOR thallium flux fluorescence; hits give low values. B-score at 10 µM. actives 0.85% (n = 310,000);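 active means fluorescence ratio B-score at or below minus 3 SD of library scores, with starting-brightness B-score within 2 SD, cut at about -4.2 in these data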;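 further: channel flux triggered by added potassium and thallium sulfate stimulus; B-score of peak minus minimum fluorescence over baseline after thallium stimulus; more negative B-score means stronger Kir2.1 block with less thallium influx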
KCNQ1 block – inhibitors of human KCNQ1 potassium channel | CHO-K1 KCNQ1, FluxOR thallium flux fluorescence; hits give high values | P51787 | B-score at 10 µM | actives 1.3% (n = 310,000);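 active means compounds whose thallium flux B-score, printed positive for inhibition, exceeds three library SD while starting fluorescence stays within three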;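 further: channel opened by potassium depolarization with thallium stimulus after 20 min compound exposure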
KCNK3 block – human KCNK3 channel inhibition, primary screen | O14649 | CHO-KCNK3 thallium flux, FluxOR fluorescence; hits give low values | B-score at 10 µM | actives 0.84% (n = 340,000) | AID 602410;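 active means B-score under library mean minus 4 SD, starting fluorescence ratio at most library mean plus 5 SD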;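 further: more negative B-score means stronger inhibition of thallium flux through KCNK3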
KCNK9 inh – human KCNK9 channel inhibition. actives 1.2% (n = 310,000). HEK293 KCNK9, FluxOR thallium flux fluorescence; hits give low values. Q9NPC2. B-score at 10 µM;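 active means ratio B-score over 3 SD below the library mean, with starting fluorescence within 5 SD of its mean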;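 further: negative B-score means less thallium flux so channel inhibition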
hERG protect – hERG (human) protection from proarrhythmic block; Q12809; CHO-hERG, FluxOR thallium flux, dofetilide IC70 present; activation (rescue from dofetilide block), less the hit threshold, % at 10 µM; actives 0.51% (n = 310,000); AID 1511;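 active means activation above the mean of controls blocked by dofetilide plus 5 SD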;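 further: thallium influx through hERG after potassium depolarization seen as dye fluorescence rise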
KCNQ1 pot – potentiates or activates the human KCNQ1 potassium channel. P51787. CHO-K1 KCNQ1, thallium flux FluxOR fluorescence; hits give high values. B-score at 10 µM. actives 0.35% (n = 310,000);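 active means fluorescence ratio B-score, a plate-corrected score, at least three library SD, with initial intensity B-score within 5 SD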
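assay system = CHO-K1 cells stably expressing KCNQ1 | medium = assay buffer, equal DMSO in all wells | timing = 37 °C overnight plating, 90-min dark dye load, 20-min compound pretreatment | measured by = kinetic FluxOR thallium fluorescence, 10-s 1-Hz baseline, 110-s post-stimulus read | measure = fluorescence change relative to baseline, converted to B score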
An asterisk follows results filed as active; i = inactive; . = not tested or not shown. Hits are enriched below; roughly 3.7% of the tested compounds scored in any of these assays.

SMILES | Kir21 block | KCNQ1 block | KCNK3 block | KCNK9 inh | hERG protect | KCNQ1 pot
CC(C)(C)C(=O)NC(=S)NNC(=O)c1ccc(-c2ccccc2)cc1 | -1 | i | i | i | 6.3* | 66*
CC(=O)/C=C/c1ccc2ccccc2n1 | -4.8* | i | i | i | -15 | i
CCOC1(/N=C(\C)NS(=O)(=O)c2ccc(Cl)cc2)C(C)=CC(=O)C=C1C | -1.2 | i | i | i | -11 | i
CCc1ccc(-c2nc3ccc(Br)cc3c(C(=O)O)c2C)s1 | -0.05 | i | i | i | -9 | i
COc1cc(NC(=O)c2ccccc2OCc2ccccc2)cc(OC)c1OC | -0.1 | i | i | i | 11* | i
O=C(Nc1ccc(Br)c2ccccc12)c1ccc2ccccc2c1O | 0.37 | 7* | i | i | -28 | i
CN(C(=O)CSc1nc2sc3c(c2c(=O)n1C)CCC3)C1CCS(=O)(=O)C1 (stereo unspecified) | . | . | i | . | . | .
O=C(c1ccc(N2CCOCC2)c([N+](=O)[O-])c1)N1CCCCC1 | 0.7 | i | i | i | -9 | i
CC1=C(C(=O)OCc2ccccc2)C(c2ccccc2Cl)NC(=O)N1C (stereo unspecified) | -3.4 | i | i | i | -8 | i
Cc1ccc(NC(=O)C2CCN(S(=O)(=O)c3ccc4c(c3)OCCO4)CC2)c(O)c1 | -0.93 | i | i | i | -13 | i
CN(C)/C=C(\C#N)c1nc2ccccc2[nH]1 | -0.44 | i | i | i | -5 | i
Cc1cc(C)n2nc(C(=O)OCC(=O)N3CCC3)nc2n1 | 0.45 | i | i | i | 5.3* | i
COc1ccc(CCNCc2ccc(OCc3ccccc3)cc2)cc1 | -5.4* | i | i | i | -9 | i
N#Cc1nc(-c2cccc3ccccc23)oc1NCCN1CCCCC1 | -4.9* | i | i | i | -22 | i
CCn1nc(NS(=O)(=O)c2ccc([N+](=O)[O-])cc2)c2cc3cccc(C)c3nc21 | 2.9 | 9* | i | i | -7 | i
COc1ccc2nc(NC(=O)CN3CCOCC3)sc2c1 | -1.2 | i | i | i | 7.3* | i
CCOC(=O)CN(C(=O)COc1nc(-c2ccccc2)cc(C)c1C#N)c1cccc(OC)c1 | -3.1 | i | i | i | -10 | i
COc1ccc(Nc2ncnc3c2c(C)c(C)n3CCO)cc1 | 0.84 | i | i | i | -1 | i
COc1ccc(/C=C2\C(=O)c3ccccc3OC2c2ccccc2)cc1 (stereo unspecified) | 0.33 | i | i | -6.7* | -6 | i
O=C(CSCc1ccccc1)NCCc1ccc(F)cc1 | 0.94 | i | i | i | -6 | i
Cc1ccc(C2C=C(c3ccccc3)Nc3ncnn32)cc1 (stereo unspecified) | -0.75 | i | i | i | -9 | i
Cc1cccc(C2C3=C(Nc4[nH]n(-c5ccccc5)c(=O)c42)c2ccccc2C3=O)c1 (stereo unspecified) | 0.13 | i | i | -7.5* | -23 | i
COCC(=O)N1CCC(Oc2ccc(C(=O)N3CCN(C)C[C@@H]3C(C)C)cc2)CC1 | -0.27 | i | i | i | -9 | i
CC(C)c1cc(=O)oc2c3c4c(cc12)CCCN4CCC3 | -0.93 | i | i | i | -13 | i
CCN1CCN(CCCNC(=O)c2ccc3c(c2)NC(=O)/C(=C\c2cccc(C)c2)S3)CC1 | -4.1 | i | i | i | -33 | i
SMILES | Kir21 block | KCNQ1 block | KCNK3 block | KCNK9 inh | hERG protect | KCNQ1 pot
Cc1ccccc1C(=O)OCC(=O)Nc1cccc(S(=O)(=O)NC2=NCCC2)c1 | . | . | i | . | . | .
CCCCc1cc(=O)oc2cc(OCC(=O)NCCN3CCOCC3)ccc12 | 1.7 | i | i | i | -5 | i
CCN(CC)C(=O)c1sc2nc(-c3cccs3)cc(-c3cccs3)c2c1N | -0.06 | 7* | i | -9.3* | -15 | i
CCS(=O)c1ccccc1C(=O)OCC(=O)Nc1cccc(S(=O)(=O)N2CCCCC2)c1 (stereo unspecified) | . | . | i | . | . | .
CC(C)OC(=O)C1OC1(C)c1ccccc1 (stereo unspecified) | . | . | i | . | . | .
CC1(C)CC(=O)/C(=C(/O)Cc2ccccc2)C(=NCCc2ccccc2)C1 | -4.3* | i | i | i | -14 | i
